According to ChEMBL document CHEMBL5678817, “FTBMT, a Novel and Selective GPR52 Agonist, Demonstrates Antipsychotic-Like and Procognitive Effects in Rodents, Revealing a Potential Therapeutic Agent for Schizophrenia” (J Pharmacol Exp Ther, 2017):
The source made the active and inactive calls. No cut-off for these calls is given here.

Columns and labels:
[1] = target: G-protein coupled receptor 52 (Mus musculus) (UniProt P0C5J4); assay: Agonist activity at mouse GPR52 expressed in CHO cells assessed as increase in intracellular cAMP level upto 10 uM incubated for 30 mins by Alphascreen assay; format: functional, cell-based
G-protein coupled receptor 52 (Mus musculus), sequence (P0C5J4 whole entry): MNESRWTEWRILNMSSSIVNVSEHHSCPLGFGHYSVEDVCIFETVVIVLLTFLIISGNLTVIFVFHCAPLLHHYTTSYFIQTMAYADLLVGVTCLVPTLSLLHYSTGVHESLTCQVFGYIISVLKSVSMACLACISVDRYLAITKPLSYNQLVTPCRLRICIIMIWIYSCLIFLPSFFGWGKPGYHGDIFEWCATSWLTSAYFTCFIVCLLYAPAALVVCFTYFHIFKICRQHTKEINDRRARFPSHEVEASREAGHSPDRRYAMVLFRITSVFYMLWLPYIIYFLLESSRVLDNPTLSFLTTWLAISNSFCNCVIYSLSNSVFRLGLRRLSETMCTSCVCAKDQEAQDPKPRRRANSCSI
Procedure, shortened: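 CHO cells stably expressing human, mouse or rat GPR52, plus naïve CHO cells, at 10,000 cells/well. Stimulated in cAMP assay buffer for 30 min at 37 °C. Intracellular cAMP read by AlphaScreen.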

[2] = target: Collagenase 3 (Homo sapiens) (UniProt P45452); assay: Inhibition of MMP13 (unknown origin) at 10 uM relative to control
Procedure, shortened: (§1)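 Enzyme activity assays from the same 98-target biochemical panel. Single test concentration of 10 µM. Read-out is % inhibition of enzyme activity relative to control; negative percentages indicate activation of the enzyme.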

[3] = target: Phosphodiesterase 3 (Homo sapiens) (UniProt Q14432+Q13370); assay: Inhibition of PDE3 (unknown origin) at 10 uM relative to control; format: protein assay; procedure, shortened: as §1
[4] = target: cAMP and cAMP-inhibited cGMP 3',5'-cyclic phosphodiesterase 10A (Homo sapiens) (UniProt Q9Y233); assay: Inhibition of PDE10A1 (unknown origin) at 10 uM relative to control; procedure, shortened: as §1
cAMP and cAMP-inhibited cGMP 3',5'-cyclic phosphodiesterase 10A (Homo sapiens), sequence (Q9Y233 whole entry): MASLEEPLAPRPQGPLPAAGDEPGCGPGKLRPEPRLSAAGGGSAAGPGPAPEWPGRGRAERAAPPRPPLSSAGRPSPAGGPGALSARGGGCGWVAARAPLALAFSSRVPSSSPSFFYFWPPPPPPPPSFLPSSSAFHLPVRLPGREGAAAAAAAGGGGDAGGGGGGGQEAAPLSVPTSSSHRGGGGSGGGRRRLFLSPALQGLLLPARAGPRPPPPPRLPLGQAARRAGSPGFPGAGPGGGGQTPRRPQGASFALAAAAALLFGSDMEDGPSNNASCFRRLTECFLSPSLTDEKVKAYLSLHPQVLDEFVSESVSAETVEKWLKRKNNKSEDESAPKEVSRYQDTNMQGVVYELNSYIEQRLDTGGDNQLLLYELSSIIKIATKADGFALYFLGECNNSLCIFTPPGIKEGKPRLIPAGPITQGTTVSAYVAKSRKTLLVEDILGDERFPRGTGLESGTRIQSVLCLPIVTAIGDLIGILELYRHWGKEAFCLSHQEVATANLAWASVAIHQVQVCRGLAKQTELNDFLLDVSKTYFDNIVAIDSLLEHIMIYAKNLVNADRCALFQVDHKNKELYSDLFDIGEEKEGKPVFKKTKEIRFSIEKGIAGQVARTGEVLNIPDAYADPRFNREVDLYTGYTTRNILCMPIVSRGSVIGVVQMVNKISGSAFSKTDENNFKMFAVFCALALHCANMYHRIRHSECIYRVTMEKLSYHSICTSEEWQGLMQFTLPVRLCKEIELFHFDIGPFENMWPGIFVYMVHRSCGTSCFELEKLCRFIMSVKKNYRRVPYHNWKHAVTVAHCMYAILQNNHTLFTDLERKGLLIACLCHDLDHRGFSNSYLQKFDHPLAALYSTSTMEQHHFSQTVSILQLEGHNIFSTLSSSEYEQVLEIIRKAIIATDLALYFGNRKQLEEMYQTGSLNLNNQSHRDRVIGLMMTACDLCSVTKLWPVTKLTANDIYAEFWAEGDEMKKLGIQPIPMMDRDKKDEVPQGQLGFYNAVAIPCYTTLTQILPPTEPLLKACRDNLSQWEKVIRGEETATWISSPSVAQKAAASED

[5] = target: Xanthine oxidase (xanthine dehydrogenase/oxidase) (Homo sapiens, UniProt P47989); assay: Inhibition of Xanthine oxidase (unknown origin) at 10 uM relative to control
Xanthine oxidase (xanthine dehydrogenase/oxidase), sequence (P47989 whole entry): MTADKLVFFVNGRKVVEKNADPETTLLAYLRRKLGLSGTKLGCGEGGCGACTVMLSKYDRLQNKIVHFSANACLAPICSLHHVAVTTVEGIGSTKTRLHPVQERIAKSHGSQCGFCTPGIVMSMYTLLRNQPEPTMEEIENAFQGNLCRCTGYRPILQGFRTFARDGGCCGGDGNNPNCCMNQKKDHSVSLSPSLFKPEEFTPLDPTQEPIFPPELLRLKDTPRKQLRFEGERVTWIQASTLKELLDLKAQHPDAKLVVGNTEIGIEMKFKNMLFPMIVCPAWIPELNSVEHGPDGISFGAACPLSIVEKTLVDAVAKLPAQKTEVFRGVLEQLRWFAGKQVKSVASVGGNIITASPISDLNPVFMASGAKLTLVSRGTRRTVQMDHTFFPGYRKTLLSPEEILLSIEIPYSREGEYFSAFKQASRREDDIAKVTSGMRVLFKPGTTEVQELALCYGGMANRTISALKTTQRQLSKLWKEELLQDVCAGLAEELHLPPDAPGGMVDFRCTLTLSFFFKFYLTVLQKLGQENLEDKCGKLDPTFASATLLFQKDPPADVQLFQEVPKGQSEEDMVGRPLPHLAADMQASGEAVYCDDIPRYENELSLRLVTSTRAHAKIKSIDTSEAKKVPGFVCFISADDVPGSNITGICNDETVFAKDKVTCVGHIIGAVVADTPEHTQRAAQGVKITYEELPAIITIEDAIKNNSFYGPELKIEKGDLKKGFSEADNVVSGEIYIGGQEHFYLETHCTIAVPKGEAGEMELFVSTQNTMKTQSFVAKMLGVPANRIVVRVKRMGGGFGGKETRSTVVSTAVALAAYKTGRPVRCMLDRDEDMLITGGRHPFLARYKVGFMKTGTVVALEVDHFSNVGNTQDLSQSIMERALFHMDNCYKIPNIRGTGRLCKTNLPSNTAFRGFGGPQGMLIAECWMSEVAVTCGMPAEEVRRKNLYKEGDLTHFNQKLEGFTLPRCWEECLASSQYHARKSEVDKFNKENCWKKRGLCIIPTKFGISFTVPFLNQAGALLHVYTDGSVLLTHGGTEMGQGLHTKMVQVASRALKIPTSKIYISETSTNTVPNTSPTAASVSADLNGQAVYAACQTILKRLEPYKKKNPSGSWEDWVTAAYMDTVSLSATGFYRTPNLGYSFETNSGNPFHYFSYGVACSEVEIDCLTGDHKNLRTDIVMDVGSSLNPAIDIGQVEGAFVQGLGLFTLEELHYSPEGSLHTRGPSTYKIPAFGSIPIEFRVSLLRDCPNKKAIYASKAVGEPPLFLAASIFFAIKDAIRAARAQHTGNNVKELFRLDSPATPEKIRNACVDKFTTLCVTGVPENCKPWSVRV
Procedure, shortened: (§2)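 Binding and enzyme panel run by an outside contractor against receptors, ion channels and enzymes. Each assay used a single 10 μM test concentration, and results are expressed as percent inhibition. A negative value means stimulation of receptor activity or activation of enzyme activity.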

[6] = target: Alpha-1A adrenergic receptor (Homo sapiens) (UniProt P35348); assay: Inhibition of Adrenergic alpha1 receptor (unknown origin) at 10 uM relative to control
Alpha-1A adrenergic receptor (Homo sapiens), sequence (P35348 whole entry): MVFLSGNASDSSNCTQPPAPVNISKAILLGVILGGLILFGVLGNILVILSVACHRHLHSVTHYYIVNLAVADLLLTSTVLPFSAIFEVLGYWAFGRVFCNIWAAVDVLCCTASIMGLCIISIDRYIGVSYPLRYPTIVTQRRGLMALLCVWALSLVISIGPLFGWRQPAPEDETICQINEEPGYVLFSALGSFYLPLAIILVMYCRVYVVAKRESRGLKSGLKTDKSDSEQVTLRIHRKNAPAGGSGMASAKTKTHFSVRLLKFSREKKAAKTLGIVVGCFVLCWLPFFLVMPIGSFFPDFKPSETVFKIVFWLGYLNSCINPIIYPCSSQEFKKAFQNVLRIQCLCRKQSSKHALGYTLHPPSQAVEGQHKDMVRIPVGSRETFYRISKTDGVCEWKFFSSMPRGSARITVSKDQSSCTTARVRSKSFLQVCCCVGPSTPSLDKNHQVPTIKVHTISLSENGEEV
Procedure, shortened: (§3)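 Single-point screen at 10 μM across receptor, ion channel and enzyme binding or activity assays. Expressed as percent inhibition versus control; negative values denote stimulation.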

[7] = target: Alpha-2B adrenergic receptor (Homo sapiens) (UniProt P18089); assay: Inhibition of Adrenergic alpha2B receptor (unknown origin) at 10 uM relative to control; procedure, shortened: as §3
Alpha-2B adrenergic receptor (Homo sapiens), sequence (P18089 whole entry): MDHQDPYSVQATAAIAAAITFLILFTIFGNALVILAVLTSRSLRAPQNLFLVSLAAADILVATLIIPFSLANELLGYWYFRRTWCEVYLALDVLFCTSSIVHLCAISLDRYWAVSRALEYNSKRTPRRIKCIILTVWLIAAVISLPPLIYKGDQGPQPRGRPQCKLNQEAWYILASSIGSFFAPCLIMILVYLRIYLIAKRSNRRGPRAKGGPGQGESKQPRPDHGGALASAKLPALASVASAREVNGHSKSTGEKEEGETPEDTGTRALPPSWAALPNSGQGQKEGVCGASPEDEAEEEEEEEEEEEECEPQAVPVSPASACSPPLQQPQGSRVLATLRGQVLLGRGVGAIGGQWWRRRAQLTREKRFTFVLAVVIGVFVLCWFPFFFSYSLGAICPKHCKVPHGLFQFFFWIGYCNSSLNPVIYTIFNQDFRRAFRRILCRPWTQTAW

[8] = target: Type-2 angiotensin II receptor (Homo sapiens) (UniProt P50052); assay: Inhibition of AT2 receptor (unknown origin) at 10 uM relative to control; procedure, shortened: as §3
Type-2 angiotensin II receptor (Homo sapiens), sequence (P50052 whole entry): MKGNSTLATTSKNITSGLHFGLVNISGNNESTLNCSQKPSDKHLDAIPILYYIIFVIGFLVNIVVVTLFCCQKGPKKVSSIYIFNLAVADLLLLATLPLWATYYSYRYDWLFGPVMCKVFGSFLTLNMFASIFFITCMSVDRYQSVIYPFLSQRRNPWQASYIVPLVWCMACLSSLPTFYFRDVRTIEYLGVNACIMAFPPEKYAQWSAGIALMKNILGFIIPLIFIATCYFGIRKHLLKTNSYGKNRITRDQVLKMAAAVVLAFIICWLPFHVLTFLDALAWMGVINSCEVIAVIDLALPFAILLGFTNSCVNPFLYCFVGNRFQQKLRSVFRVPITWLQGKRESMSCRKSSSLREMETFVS

[9] = target: Voltage-gated L-type calcium channel (Homo sapiens, UniProt O60840+Q01668+Q13698+Q13936); assay: Inhibition of Calcium channel L-type (unknown origin) at 10 uM in presence of benzothiazepine relative to control; format: protein assay; details: probe benzothiazepine; procedure, shortened: as §3
[10] = target: Cannabinoid receptor 1 (Homo sapiens) (UniProt P21554); assay: Inhibition of CB1 receptor (unknown origin) at 10 uM relative to control; procedure, shortened: as §3
[11] = target: D(4) dopamine receptor (Homo sapiens) (UniProt P21917); assay: Inhibition of Dopamine D4 receptor (unknown origin) at 10 uM relative to control
Procedure, shortened: (§4)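 Part of a 98-target external biochemical selectivity panel that used radioligand/receptor binding-type assays. Compound tested once at 10 µM. Results are reported as % inhibition versus control; negative values mean stimulation of receptor activity.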

Homo sapiens [12] = species: Homo sapiens; assay: Inhibition of GABAB1B receptor (unknown origin) at 10 uM relative to control; procedure, shortened: as §4
Homo sapiens [13] = species: Homo sapiens; assay: Inhibition of Glutamate receptor (unknown origin) at 10 uM relative to control; procedure, shortened: as §4
[14] = target: Glutamate [NMDA] receptor (Homo sapiens) (UniProt Q05586+Q12879+Q13224+O15399+O60391+Q14957+Q8TCU5); assay: Inhibition of Glutamate NMDA receptor (unknown origin) at 10 uM in presence of phencyclidine to control; format: protein-complex assay; procedure, shortened: as §4
[15] = target: Muscarinic acetylcholine receptor M3 (Homo sapiens) (UniProt P20309); assay: Inhibition of Muscarinic M3 receptor (unknown origin) at 10 uM relative to control; procedure, shortened: as §4
Homo sapiens [16] = species: Homo sapiens; assay: Inhibition of Nicotinic acetylcholine receptor (unknown origin) at 10 uM relative to control; procedure, shortened: as §4
[17] = target: Kappa-type opioid receptor (Homo sapiens) (UniProt P41145); assay: Inhibition of opioid kappa receptor (unknown origin) at 10 uM relative to control; procedure, shortened: as §2
[18] = target: Mu-type opioid receptor (Homo sapiens) (UniProt P35372); assay: Inhibition of mu opioid receptor (unknown origin) at 10 uM relative to control; procedure, shortened: as §2
[19] = target: 5-hydroxytryptamine receptor 2B (Homo sapiens) (UniProt P41595); assay: Inhibition of Serotonin 5-HT2B receptor (unknown origin) at 10 uM relative to control; procedure, shortened: as §4
5-hydroxytryptamine receptor 2B (Homo sapiens), sequence (P41595 whole entry): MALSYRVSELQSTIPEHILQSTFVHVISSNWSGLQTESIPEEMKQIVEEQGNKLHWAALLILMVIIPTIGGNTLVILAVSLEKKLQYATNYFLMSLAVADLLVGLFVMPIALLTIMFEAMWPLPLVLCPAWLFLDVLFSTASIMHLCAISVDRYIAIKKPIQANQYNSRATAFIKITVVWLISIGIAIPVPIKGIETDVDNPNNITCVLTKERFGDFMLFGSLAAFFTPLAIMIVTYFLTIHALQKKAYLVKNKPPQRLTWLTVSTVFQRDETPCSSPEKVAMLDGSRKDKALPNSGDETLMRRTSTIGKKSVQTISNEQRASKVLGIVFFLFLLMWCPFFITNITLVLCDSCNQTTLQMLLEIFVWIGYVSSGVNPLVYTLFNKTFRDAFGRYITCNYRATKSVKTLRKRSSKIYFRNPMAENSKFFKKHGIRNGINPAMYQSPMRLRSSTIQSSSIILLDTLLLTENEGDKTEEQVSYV

Homo sapiens [20] = species: Homo sapiens; assay: Inhibition of dopamine receptor (unknown origin) at 10 uM relative to control; procedure, shortened: as §2
[21] = target: Vasopressin V2 receptor (Homo sapiens) (UniProt P30518); assay: Inhibition of Vasopressin V2 receptor (unknown origin) at 10 uM relative to control; procedure, shortened: as §2
Vasopressin V2 receptor (Homo sapiens), sequence (P30518 whole entry): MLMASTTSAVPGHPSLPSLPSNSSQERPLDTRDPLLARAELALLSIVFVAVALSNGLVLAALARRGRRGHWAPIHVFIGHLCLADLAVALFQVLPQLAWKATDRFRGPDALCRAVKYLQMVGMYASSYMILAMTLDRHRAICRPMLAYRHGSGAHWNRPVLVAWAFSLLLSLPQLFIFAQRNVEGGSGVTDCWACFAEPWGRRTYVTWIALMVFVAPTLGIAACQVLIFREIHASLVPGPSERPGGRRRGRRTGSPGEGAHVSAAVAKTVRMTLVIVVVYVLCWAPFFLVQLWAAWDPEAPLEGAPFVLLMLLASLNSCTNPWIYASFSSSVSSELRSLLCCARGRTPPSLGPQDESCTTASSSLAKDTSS

Mus musculus [22] = assay: Antipsychotic activity in po dosed ICR mouse assessed as inhibition of MK-801-induced hyperactivity pretreated with compound for 1 hr followed by MK-801 addition and measured after 90 mins; format: functional, organism-based; details: dose 3-30 mg/kg, time 150.0 min
Procedure, shortened: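 Male ICR mice (7–8 weeks) habituated >60 min in individual cages with activity monitors. Oral dosing at 3–30 mg/kg or vehicle 60 min before MK-801 (0.2 mg/kg s.c.) or vehicle. Activity counted for 60 min pretreatment and 90 min after MK-801; n = 9–10.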

Mus musculus [23] = assay: Antipsychotic activity in C57BL/6N mouse assessed as increase in c-fos positive cells in dorsomedial striatum at 30 mg/kg, po measured for 2 hrs by immunohistochemistry analysis; format: functional, organism-based
Mus musculus [24] = assay: Antipsychotic activity in C57BL/6N mouse assessed as increase in Egr-2 mRNA expression at 3 to 100 mg/kg, po measured for 1 hr by qPCR analysis; format: functional, organism-based; details: dose 3-100 mg/kg
Procedure, shortened: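 Mice dosed orally at 3–100 mg/kg or vehicle. Tissues taken 1 h post-dose, NAc shell and striatum dissected, frozen on dry ice. IEG mRNA quantified by qPCR (absolute or ΔΔCt); n = 5–6; mean ± SEM.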

Rattus norvegicus = assay: Pro-cognitive activity in Long-Evans rat assessed as increase in exploration time for novel object at 3 to 10 mg/kg, po measured after 3 mins by NORT test; format: functional, organism-based; details: dose 3-10 mg/kg
Procedure, shortened: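 Male Long-Evans rats (7 weeks) were habituated to a 40 × 40 × 50 cm box for 10 min. The acquisition trial was 3 min with two identical objects. Oral dosing at 3 or 10 mg/kg followed immediately after acquisition. The 3-min retention trial, with one familiar and one novel object, ran 48 h later. Exploration was hand-scored by a blinded scorer, and NDI = novel/total × 100. n = 10.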

Mus musculus [25] = assay: Pro-cognitive activity in C57BL/6N mouse assessed as increase in c-fos gene expression in hippocampus at 3 to 30 mg/kg, po measured after 2 hrs […]; format: functional, organism-based; details: dose 3-30 mg/kg
Mus musculus [26] = assay: Pro-cognitive activity in GPR52 knockout C57BL/6N mouse assessed as increase in c-fos gene expression in hippocampus at 30 mg/kg, po measured after 2 hrs […]; format: functional, organism-based

## Cc1cc(-n2nc(Cc3cc(F)cc(C(F)(F)F)c3)nc2C)ccc1C(N)=O [TP-024]
[1]
  Activity: inactive
[2]
  inhibition: 1%
[3]
  inhibition: 28%
[4]
  inhibition: 0%
[5]
  inhibition at 10 µM: 10%
[6]
  inhibition: 3%
[7]
  inhibition: 5%
[8]
  inhibition: 1%
[9]
  inhibition at 10 µM: 19%
[10]
  inhibition: -4%
[11]
  inhibition: 3%
Homo sapiens [12]
  inhibition: 2%
Homo sapiens [13]
  inhibition: 2%
[14]
  inhibition: 4%
[15]
  inhibition: -6%
Homo sapiens [16]
  inhibition: -2%
[17]
  inhibition: -9%
[18]
  inhibition: -10%
[19]
  inhibition: 6%
Homo sapiens [20]
  inhibition: -1%
[21]
  inhibition: -1%
Mus musculus [22]
  Activity: Dose-Dependent Effect
Mus musculus [23]
  Activity: Active
Mus musculus [24]
  Activity: Active
Rattus norvegicus
  Activity: Active
Mus musculus [25]
  Activity: Active
Mus musculus [26]
  Activity: inactive
